Activity calls are given as the source filed them. No cut-off for these calls is given here.
Tests used:
Aorta [1] = assay: Maximal vasorelaxant activity in Wistar rat endothelium-denuded aortic ring assessed as reduction of KCl-induced contraction at 30 uM relative to control; format: functional
How it was run: (§1)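 Rat aortic rings were pre-contracted with KCl 30 mM and exposed to cumulative test concentrations. Potency: pIC50, the negative log of the concentration halving KCl-induced tone. Efficacy: Emax, the maximal relaxation at the highest concentration tested. Both given as mean ± SEM.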

Aorta [2] = assay: Vasorelaxant activity in Wistar rat endothelium-denuded aortic ring assessed as reduction of KCl-induced contraction; format: functional, tissue-based; how it was run: as §1
Rattus norvegicus [3] = assay: Hypoglycemic activity in STZ-treated Wistar rat diabetic model at 50 mg/kg, ip after 10 mins treated with 1 g/kg, ip glucose; format: functional, organism-based; set-up: dose 50 mg/kg
How it was run: (§2)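 Male Wistar rats (250–300 g) made diabetic with streptozotocin 50 mg/kg ip (fasting glycemia 100–150 mg/dl at day 4), fasted 24 h, then dosed ip. Glucose 1 g/kg ip was given 10 min later. Blood glucose was read by tail puncture with a glucometer at 0, 15, 30, 45, 60, 90 and 120 min, and AUC was calculated. Vehicle normoglycemic rats served as reference.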

Rattus norvegicus [4] = assay: Hypoglycemic activity in STZ-treated Wistar rat diabetic model at 75.8 mg/kg, ip after 10 mins treated with 1 g/kg, ip glucose; format: functional, organism-based; set-up: dose 75.8 mg/kg; how it was run: as §2
Rattus norvegicus [5] = assay: Cardio-protective anti-ischemic activity in STZ-treated Wistar rat heart assessed as reduction in ischemic area at 18.2 mg/kg, ip for 7 days followed by treatment hearts submitted to 30 mins ischemia measured after 120 mins of reperfusion; format: functional, organism-based; set-up: dose 18.2 mg/kg
How it was run: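 STZ-diabetic male Wistar rats (50 mg/kg ip; fasting glycemia 100–150 mg/dl) dosed ip daily for 7 days from day 11, with vehicle normoglycemic rats as reference. Langendorff hearts: 30 min equilibration, 30 min ischemia, 120 min reperfusion. Then 2 mm left-ventricle slices were stained with triphenyltetrazolium chloride, and damaged area was measured by planimetry as % of whole area. Mean ± SEM.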

Rattus norvegicus [6] = assay: Cardio-protective anti-ischemic activity in STZ-treated Wistar rat heart assessed as recovery of functional parameter at 18.2 mg/kg, ip for 7 days followed by treatment hearts submitted to 30 mins ischemia measured after 120 mins of reperfusion; format: organism-based; set-up: dose 18.2 mg/kg
How it was run: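 Male Wistar rats (250–300 g) given streptozotocin 50 mg/kg ip; those with fasting glycemia 100–150 mg/dl at day 4 were used. From day 11, daily ip dosing for 7 days, with vehicle-treated normoglycemic rats as reference. Hearts were taken under heparin and pentobarbital, Langendorff-perfused, equilibrated 30 min, then 30 min ischemia and 120 min reperfusion. Read-out: RPP recovery %, mean ± SEM.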

SMILES | Emax at 30 µM (Aorta [1]) [%] | IC50 (Aorta [2]) [µM] | further results
CCOc1cc(CC(=O)N[C@@H](CC(C)C)c2ccccc2N2CCCCC2)ccc1C(=O)OCc1cccc(C(C)O[N+](=O)[O-])c1 (stereo partly specified) | 26 |  | 
CC(C)[C@H]1CC[C@H](C(=O)N[C@H](Cc2ccccc2)C(=O)OCc2cccc(CO[N+](=O)[O-])c2)CC1 | 45 |  | 
CC(O[N+](=O)[O-])c1ccc(COC(=O)[C@@H](Cc2ccccc2)NC(=O)[C@H]2CC[C@H](C(C)C)CC2)cc1 (stereo partly specified) | 58 | 23.4 | 
CC(C)[C@H]1CC[C@H](C(=O)N[C@H](Cc2ccccc2)C(=O)O)CC1 |  |  | Activity (Rattus norvegicus [3]): Active
CCOc1cc(CC(=O)N[C@@H](CC(C)C)c2ccccc2N2CCCCC2)ccc1C(=O)OCc1ccc(CO[N+](=O)[O-])cc1 | 94 | 8.13 | 
CCOc1cc(CC(=O)N[C@@H](CC(C)C)c2ccccc2N2CCCCC2)ccc1C(=O)OCc1cccc(CO[N+](=O)[O-])c1 | 79 | 13.2 | 
CCOc1cc(CC(=O)N[C@@H](CC(C)C)c2ccccc2N2CCCCC2)ccc1C(=O)OCc1ccc(C(C)O[N+](=O)[O-])cc1 (stereo partly specified) | 84 | 5.01 | 
CC(C)[C@H]1CC[C@H](C(=O)N[C@H](Cc2ccccc2)C(=O)OCc2ccc(CO[N+](=O)[O-])cc2)CC1 | 93 | 5.01 | Activity (Rattus norvegicus [4]): Active; Activity (Rattus norvegicus [5]): Active; Activity (Rattus norvegicus [6]): Active

— ChEMBL document CHEMBL3397023, “Synthesis and evaluation of multi-functional NO-donor/insulin-secretagogue derivatives for the treatment of type II diabetes and its cardiovascular complications” (Bioorg Med Chem, 2015)
